We go through 9 molecules from ChEMBL document CHEMBL3751667, “Carbamate substituted 2-amino-4,6-diphenylpyrimidines as adenosine receptor antagonists” (Bioorg Med Chem Lett, 2016).

Usually Ki stands for the dissociation constant of the complex between target and ligand, obtained from inhibition or displacement. Read a low Ki as higher affinity. By solubility is commonly meant the concentration that dissolves in the medium under given conditions. The low end stands for a poorly soluble substance, the high end for a readily soluble substance. A word on the logD: it is the decadic logarithm of the distribution of all forms, ionised or not, between an organic phase and buffer at a given pH. A low value points to a more hydrophilic compound.

In brackets after ≈: the same amount, converted by molar mass. Activity calls are given as the source filed them. The calls are words filed in the database; no cut-off is given here.

Data set [1] is filed under the species Rattus norvegicus. As to the kind of experiment: Selectivity ratio of Ki for adenosine A2A receptor in Sprague-Dawley rat striatal membrane to Ki for adenosine A1 receptor in Sprague-Dawley rat whole brain. A digest of the protocol:
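Index calculated as A2A Ki divided by A1 Ki. Both Ki values come from radioligand binding assays and are given as the mean ± SEM of duplicate determinations.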

The target in data set [2] is T1, Adenosine receptor A1 (Rattus norvegicus, UniProt P25099).
T1 sequence (P25099 whole entry): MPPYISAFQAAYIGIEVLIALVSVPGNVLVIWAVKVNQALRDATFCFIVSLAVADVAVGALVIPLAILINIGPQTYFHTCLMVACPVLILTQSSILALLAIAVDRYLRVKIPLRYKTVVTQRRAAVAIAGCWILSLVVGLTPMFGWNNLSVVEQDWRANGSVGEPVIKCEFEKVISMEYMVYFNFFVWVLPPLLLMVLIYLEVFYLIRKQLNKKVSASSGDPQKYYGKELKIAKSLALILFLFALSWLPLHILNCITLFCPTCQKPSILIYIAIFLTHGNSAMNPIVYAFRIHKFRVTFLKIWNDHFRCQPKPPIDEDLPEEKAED
As to the kind of experiment: Displacement of [3H]DPCPX from adenosine A1 receptor in Sprague-Dawley rat whole brain after 1 hr by scintillation counting.

The target in data set [3] is Adenosine receptor A2a (Rattus norvegicus, UniProt P30543). As to the kind of experiment: Displacement of [3H]NECA from adenosine A2A receptor in Sprague-Dawley rat striatal membrane after 1 hr by scintillation counting. Details: species or system Striatum. In general terms: Loss of bound radioactivity is the signal in a displacement assay; it reports binding, not function.

Data set [4] is described as follows: Solubility of the compound at 4.5 mg after 24 hrs by HPLC analysis. It counts as physicochemical. A digest of the protocol:
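Water solubility: excess compound shaken in water at 37 °C.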

Data set [5] can be described thus: n-octanol-potassium phosphate buffer partition coefficient, log D of the compound at pH 7.4 by shake flask method. The data set is classed as physicochemical. A digest of the protocol: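 Shake flask method; hydrophilic phase potassium phosphate buffer pH 7.4, hydrophobic phase n-octanol.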
For data set [6], the system named is Rattus norvegicus. As to the kind of experiment: Reversal of haloperidol-induced catalepsy in Sprague-Dawley rat at 0.4 to 2 mg/kg, ip after 60 mins relative to control. The data set is classed as functional, organism-based. Summed up: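 Sprague–Dawley rats, drug naïve, three groups; all given haloperidol 5.0 mg/kg i.p. to induce catalepsy. Thirty minutes later: DMSO (control) or test compound at 0.4 or 2 mg/kg. Catalepsy scored by standard bar test 60 minutes after first injection; compared with haloperidol + vehicle group by one-way ANOVA and Dunnett's post test.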

Adenosine receptor A2a, sequence (P30543 whole entry): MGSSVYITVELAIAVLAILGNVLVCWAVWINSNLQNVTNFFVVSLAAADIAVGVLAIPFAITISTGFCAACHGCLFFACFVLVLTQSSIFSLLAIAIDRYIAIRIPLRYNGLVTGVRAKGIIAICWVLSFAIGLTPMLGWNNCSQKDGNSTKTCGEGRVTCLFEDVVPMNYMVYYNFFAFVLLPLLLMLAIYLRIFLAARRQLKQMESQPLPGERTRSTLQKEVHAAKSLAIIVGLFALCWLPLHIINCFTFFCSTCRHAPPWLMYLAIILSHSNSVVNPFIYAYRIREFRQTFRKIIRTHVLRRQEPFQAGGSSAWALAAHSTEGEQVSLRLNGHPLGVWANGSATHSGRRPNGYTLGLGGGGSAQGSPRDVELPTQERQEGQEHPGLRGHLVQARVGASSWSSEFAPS

`CC(C)N(C(=O)Oc1cccc(-c2cc(-c3ccccc3)nc(N)n2)c1)C(C)C`: the Ratio Ki in data set [1] amounted to 69. In addition, the Ki in data set [2] came out at 0.175 nM; in data set [3], 12.1 nM.

Turning to `Nc1nc(-c2ccccc2)cc(-c2cccc(OC(=O)N(c3ccccc3)c3ccccc3)c2)n1`, the Ratio Ki in data set [1] was 42. Further, the inhibitory constant (Ki) was 10.7 nM in data set [2] and 451 nM in data set [3].

Consider `CCN(CC)C(=O)Oc1cccc(-c2cc(-c3ccccc3)nc(N)n2)c1`, for which the Ratio Ki in data set [1] worked out at 49. The Ki in data set [2] was 0.468 nM; in data set [3] it was 22.8 nM.

In the case of `CN(C(=O)Oc1cccc(-c2cc(-c3ccccc3)nc(N)n2)c1)c1ccccc1`, the Ratio Ki in data set [1] was 37. Moreover, the results for the Ki in data set [2] and in data set [3] were 1.07 nM and 39.9 nM, respectively.

`CN(C)C(=O)Oc1cccc(-c2cc(-c3ccccc3)nc(N)n2)c1`: the Ratio Ki in data set [1] came out at 25. For the same molecule, the inhibition constant Ki in data set [2] was determined as 2.06 nM; in data set [3], 51.9 nM.

For the molecule `CN1CCN(C(=O)Oc2cccc(-c3cc(-c4ccccc4)nc(N)n3)c2)CC1`, the Ratio Ki in data set [1] came to 0.8. Moreover, the Ki in data set [2] came out at 2.04 nM; in data set [3], 1.58 nM. The same molecule showed a solubility at 24 h in data set [4] of 0.22 µM (≈ 0.0857 µg/mL). Moreover, in data set [5], the logD worked out at 4.03. For the same molecule, the outcome in data set [6] was inactive.

Turning to `Nc1nc(-c2ccccc2)cc(-c2cccc(OC(=O)N3CCCC3)c2)n1`, the Ratio Ki in data set [1] was 30. The values for the Ki in data set [2] and in data set [3] were 0.835 nM and 24.8 nM, respectively.

In the case of `Nc1nc(-c2ccccc2)cc(-c2cccc(OC(=O)N3CCCCC3)c2)n1`, in data set [1], the Ratio Ki came to 4.6. Further, the Ki in data set [2] was 1.95 nM; in data set [3], 8.94 nM.

With `Nc1nc(-c2ccccc2)cc(-c2cccc(OC(=O)N3CCOCC3)c2)n1`, the Ratio Ki in data set [1] stood at 1.3. Besides, the Ki in data set [2] turned out to be 2.65 nM; in data set [3], 3.5 nM. The outcome in data set [6] was Active.
